The results in this text go back to ChEMBL document CHEMBL1154898, “Hepatoprotective constituents from the roots and stems of Erycibe hainanesis” (J Nat Prod, 2010).

Structures are written as SMILES. Calls of active or inactive are those of the source. No cut-off for these calls is given here.

Test system in one data set: not listed separately
The data set can be described thus: (§1) Hepatoprotective activity in rat WB-F344 cells assessed as inhibition of D-galactosamine-induced cytotoxicity at 10 uM after 1 hrs by MTT assay relative to control treated before D-galactosamine challenge. The data set is classed as functional. As to conditions: WB-F344, 1 h. The method in brief:
(§2)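 WB-F344 rat hepatic epithelial stem-like cells, 1 × 10⁴ per well in DMEM with 3% fetal calf serum and penicillin/streptomycin, precultured 24 h at 37 °C in 5% CO₂. Test samples were added in fresh medium for 1 h, then cells were exposed to 40 mM D-galactosamine for 24 h. Readout was MTT 0.5 mg/mL for 3.5 h, formazan dissolved in DMSO, OD at 492 nm. Inhibition (%) = (OD sample − OD control)/(OD normal − OD control) × 100. Values are mean ± SD, n = 3.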
A general note: Tetrazolium dyes change colour on reduction, which living cells bring about.
The inhibition is the change of the read-out against control, counted positive when it falls. `COc1cc(C(=O)OC[C@@]2(O)CO[C@@H](OC[C@H]3O[C@@H](Oc4c(OC)cc5ccc(=O)oc5c4OC)[C@H](O)[C@@H](O)[C@@H]3O)[C@@H]2O)cc(OC)c1O` [ERYCIBOSIDE F]: the inhibition at 10 µM is 15.5%.
For the compound `COc1cc(C(=O)O[C@H]2C[C@](O)(C(=O)O)C[C@H](O)[C@H]2OC(=O)/C=C/c2ccc(O)c(O)c2)cc(OC)c1O`, the inhibition at 10 µM was found to be 42.2%.
The same measure, in the same setting: with `COC(=O)c1cc(OC)c2c(c1-c1c(CO)cc(OC)c3c1OCO3)OCO2` [BICYCLOL] the figure was 11.2%.

The subject of the next data set is WB-F344. Described as §1. The format is functional.
Conditions: not given
The method in brief:
as §2
On to `COc1cc(C(=O)OC[C@@]2(O)CO[C@@H](O[C@H]3[C@H](Oc4cc5oc(=O)ccc5cc4OC)O[C@H](CO)[C@@H](O)[C@@H]3O)[C@@H]2O)ccc1O`, for which the outcome was inactive.
Still for that read-out and setting: with `COC(=O)[C@@]1(O)C[C@@H](OC(=O)/C=C/c2ccc(O)c(O)c2)[C@H](O)[C@H](OC(=O)c2cc(OC)c(O)c(OC)c2)C1` the entry was “inactive”.
Same read-out and setting: with `COc1cc2cc(-c3cc4cc(OC)c(O)cc4oc3=O)c(=O)oc2cc1O` the entry was “inactive”.

Test system in another data set: not listed separately
The data set can be described thus: Cytotoxicity against rat WB-F344 cells assessed as cell survival rate after 1 hr at 10 uM by MTT assay. The format is cell-based. As to conditions: read-out: Survival. The method in brief:
(§3)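 WB-F344 rat hepatic epithelial stem-like cells were seeded at 1 × 10⁴ cells/well in DMEM with 3% FCS, penicillin and streptomycin, and precultured 24 h at 37 °C in 5% CO₂. Test sample was added in fresh medium for 1 h, then 40 mM D-galactosamine for 24 h; parallel wells without D-galactosamine gave cytotoxicity. MTT (0.5 mg/mL) was added for 3.5 h, formazan dissolved in DMSO and read at 492 nm. Survival is % of normal, mean ± SD, n = 3.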
Take `COc1cc2ccc(=O)oc2cc1O[C@@H]1O[C@H](CO[C@@H]2OC[C@](O)(CO)[C@H]2OC(=O)c2cc(OC)c(O)c(OC)c2)[C@@H](O)[C@H](O)[C@H]1O` [ERYCIBOSIDE B]: the viability at 1 h, 10 µM came to 47%.

Test system in another data set: not listed separately
As to the kind of experiment: Cytotoxicity against rat WB-F344 cells assessed as cell survival rate after 1 hr at 100 uM by MTT assay. The format is cell-based. The note with it: read-out: Survival. Summed up:
as §3
`COc1cc(C(=O)OC[C@@]2(O)CO[C@@H](OC[C@H]3O[C@@H](Oc4c(OC)cc5ccc(=O)oc5c4OC)[C@H](O)[C@@H](O)[C@@H]3O)[C@@H]2O)cc(OC)c1O` [ERYCIBOSIDE F]: the viability at 1 h, 100 µM is 44%.
The same measure, in the same setting: with `COc1cc(C(=O)O[C@H]2C[C@](O)(C(=O)O)C[C@H](O)[C@H]2OC(=O)/C=C/c2ccc(O)c(O)c2)cc(OC)c1O` the figure was 61%; with `COC(=O)c1cc(OC)c2c(c1-c1c(CO)cc(OC)c3c1OCO3)OCO2` [BICYCLOL], 38%.

The test system of the next data set is WB-F344. As to the kind of experiment: Hepatoprotective activity in rat WB-F344 cells assessed as inhibition of D-galactosamine-induced cytotoxicity at 100 uM after 1 hrs by MTT assay relative to control treated before D-galactosamine challenge.
Conditions: not given
Take `COc1cc(C(=O)O[C@H]2C[C@](O)(C(=O)O)C[C@H](OC(=O)/C=C/c3ccc(O)c(O)c3)[C@H]2O)cc(OC)c1O`: the outcome was inactive.
On the same count and under the same terms, with `O=C(O)/C=C/c1ccc(O)c(O)c1` the entry was “inactive”; with `O=C(O)c1ccc(O)c(O)c1`, “inactive”.
As for `COc1cc(C(=O)O)ccc1O`, the outcome was inactive.
Still for that read-out and setting: with `COC(=O)[C@]1(O)C[C@@H](O)[C@@H](O)[C@H](OC(=O)/C=C/c2ccc(O)c(O)c2)C1` the entry was “inactive”; with `O=C(/C=C/c1ccc(O)c(O)c1)O[C@@H]1C[C@](O)(C(=O)O)C[C@@H](O)[C@H]1O`, “inactive”.
Same read-out and setting: with `COc1cc2ccc(=O)oc2cc1O[C@@H]1O[C@H](CO[C@@H]2OC[C@](O)(COC(=O)c3cc(OC)c(O)c(OC)c3)[C@H]2O)[C@@H](O)[C@H](O)[C@H]1O` the entry was “inactive”; with `COc1cc(/C=C/C(=O)NCCc2ccc(O)cc2)ccc1O`, “inactive”; with `COc1cc(C(=O)OC[C@@]2(O)CO[C@@H](OC[C@H]3O[C@@H](Oc4cc(OC)c(OC)c(OC)c4)[C@H](O)[C@@H](O)[C@@H]3O)[C@@H]2O)cc(OC)c1O`, “inactive”.
On the same count and under the same terms, with `O=C(/C=C/c1ccc(O)cc1)NCCc1ccc(O)cc1` the entry was “inactive”; with `COc1cc(C(=O)OC[C@@]2(O)CO[C@@H](OC[C@H]3O[C@@H](OC(C)C)[C@H](O)[C@@H](O)[C@@H]3O)[C@@H]2O)cc(OC)c1O`, “inactive”; with `COc1cc(C(=O)OC[C@@]2(O)CO[C@@H](OC[C@H]3O[C@@H](Oc4cc5oc(=O)ccc5cc4OC)[C@H](O)[C@@H](O)[C@@H]3O)[C@@H]2O)ccc1O`, “inactive”.
For `CCCCOC(=O)[C@]1(O)C[C@@H](O)[C@@H](O)[C@H](OC(=O)/C=C/c2ccc(O)c(O)c2)C1`, the outcome was inactive.
Still for that read-out and setting: with `CCOC(=O)[C@]1(O)C[C@@H](O)[C@@H](O)[C@H](OC(=O)/C=C/c2ccc(O)c(O)c2)C1` the entry was “inactive”; with `CCOC(=O)[C@]1(O)C[C@@H](O)[C@@H](OC(=O)/C=C/c2ccc(O)c(O)c2)[C@H](OC(=O)/C=C/c2ccc(O)c(O)c2)C1`, “inactive”.
On the same count and under the same terms, with `COc1cc(C(=O)O[C@@H]2[C@@H](OC(=O)/C=C/c3ccc(O)c(O)c3)C[C@@](O)(C(=O)O)C[C@@H]2O)cc(OC)c1O` the entry was “inactive”; with `COc1cc(C(=O)OC[C@@]2(O)CO[C@@H](OC[C@H]3O[C@@H](OCCc4ccc(O)cc4)[C@H](O)[C@@H](O)[C@@H]3O)[C@@H]2O)cc(OC)c1O`, “inactive”.
Still for that read-out and setting: with `COc1cc2ccc(=O)oc2cc1O[C@@H]1O[C@H](CO)[C@@H](O)[C@H](O)[C@H]1O[C@@H]1OC[C@](O)(COC(=O)c2cc(OC)c(O)c(OC)c2)[C@H]1O` the entry was “inactive”; with `COc1cc2cc(Oc3cc4oc(=O)ccc4cc3OC)c(=O)oc2cc1O`, “Active”.
